The source made the active and inactive calls.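 Rule for the calls: active = half-maximal effective dose for blocking growth of human endothelial cells at most 100 µM; inactive = the rest.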

What is called EC50 is the concentration that produces a half-maximal response.

In the assay the test system is HUVEC proliferation, viability ATP luminescence. Description: HUVEC proliferation inhibition, dose response, cell-based, ATP luminescence (AID 822).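 Note: cells exposed to compound for 72 h before the ATP read.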 The procedure, abridged:
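Assay system: HUVEC primary endothelial cells, low passage (≤12); amount: 1250 HUVEC cells seeded per well; buffer or medium: EBM plus 2% FBS; read-out: percent viability relative to median untreated cell signal, EC50 via four-parameter fit; signal: luminescent ATP measurement with CellTiter-Glo reagent; schedule: 72 h exposure, 37 °C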
For `CCCOC(=O)c1ccc(Oc2c(-c3ccc(OC)cc3O)n[nH]c2C)cc1`, the 50% effective concentration (EC50) was 9.48 µM.
For `Cc1cc2c(cc1C)CSC(c1c(O)ccc3ccccc13)SC2`, the EC50 is 5.81 µM.
With `C=CCOC(=O)C1=C(C)NC(SCC(=O)Nc2ccc(C)c(Cl)c2)=C(C#N)C1c1ccco1` (centres undefined), the half-maximal effective concentration (EC50) is 20.1 µM.
For the compound `CCc1cc(-c2[nH]ncc2-c2ccc3c(c2)OCO3)c(O)cc1O`, the EC50 was 7.97 µM.
For `Cc1ccc2[nH]c3c(N4CCN(Cc5ccccc5)CC4)ncnc3c2c1`, the concentration giving a half-maximal response (EC50) was 8.08 µM.
In the case of `Cc1oc(-c2ccccc2F)nc1CN1CCC(C(=O)NCCC2=CCCCC2)CC1`, the half-maximal effective concentration (EC50) is 12.4 µM.
For the compound `Cc1nn2c(NCCCN(C)C)c3c(nc2c1-c1ccccc1)CCC3`, the EC50 is 12.2 µM.
Regarding `CCCCN(Cc1ccco1)C(=O)c1cc2c(=O)[nH]c3ccc(C)cc3c2s1`, the EC50 is 4.57 µM.
With `Cc1ccccc1-c1nc(CN2CCC(C(=O)NCCC3=CCCCC3)CC2)c(C)o1`, the EC50 was 6.73 µM.
As for `COc1cc(-c2nnc(COc3ccc4cc(Br)ccc4c3)o2)cc(OC)c1OC`, the EC50 was 12.1 µM.
With `Cc1ccc(C(C)C)c(OCC(=O)Nc2ccc3c(c2)nc(CN2CCCC2)n3C)c1`, the concentration giving a half-maximal response (EC50) was 14.6 µM.
Regarding `CCOc1ccc(Nc2oc(-c3ccc(Cl)cc3)nc2C#N)cc1`, the EC50 is > 10 µM (inactive).
The figure for `COc1cccc(-c2nnc(Nc3nc4c(F)cccc4s3)o2)c1` is 8.57 µM.
On to `CCOC(=O)N1CCN(c2ncnc3c2oc2nc(C(C)C)c4c(c23)CCC4)CC1`, for which the EC50 is 19.4 µM.
With `Cc1ccc(-c2csc3ncnc(Sc4nnc(CN5CCCCCC5=O)o4)c23)cc1`, the concentration for a half-maximal effect (EC50) is 5.55 µM.
In the case of `N#C/C(=C/c1ccc(N2CCCCCC2)o1)c1ccc(F)cc1`, the concentration for a half-maximal effect (EC50) is 12.6 µM.
Take `CCCc1ccc(-c2cc(NC(=O)CSc3n[nH]c(N)n3)n(-c3ccccc3)n2)cc1`: the concentration for a half-maximal effect (EC50) was 8.38 µM.
Take `FC(F)C(F)(F)C(F)(F)C(F)(F)c1cc(-c2ccccc2)n[nH]1`: the EC50 was 8.28 µM.
For `COC(=O)C(CC(=O)c1ccc(Br)cc1)n1ccnc1` (centres undefined), the EC50 is 9.3 µM.
As to `Cc1ccc(C2(C(F)(F)F)N=C3Sc4cc(C)cc(C)c4N3C(=O)N2)cc1` (centres undefined), the concentration for a half-maximal effect (EC50) is 11 µM.
Turning to `CCCCS(=O)(=O)/C=C\C=C/S(=O)(=O)CCCC`, the EC50 is 5.04 µM.
In the case of `CCOC(=O)Cc1c(C)nc2c(-c3cccc(Br)c3)c[nH]n2c1=O`, the EC50 is 3.01 µM.
In the case of `CN1CCN(c2ccccc2NC(=O)c2ccc(-c3ccc(Cl)cc3Cl)o2)CC1`, the concentration for a half-maximal effect (EC50) was 6.37 µM.
Regarding `CC[n+]1cc(-c2ccccc2)nc(N2CCOCC2)n1`, the EC50 is 9.86 µM.
As to `Cc1cccc(N2CCN(C(=O)c3ccc4nc(-c5ccco5)c(-c5ccco5)nc4c3)CC2C)c1` (centres undefined), the half-maximal effective concentration (EC50) was 9.47 µM.
`Cn1c(CNc2cccc(Cl)c2)nnc1SCC(=O)OC1CCCCC1`: the concentration for a half-maximal effect (EC50) was 11.1 µM.
In the case of `CCCCCCCCOC(=O)C1=C(C)Nc2nnnn2C1c1cccs1` (centres undefined), the EC50 was 6.74 µM.
For the compound `Cc1cc(NC(=O)c2cc(-c3ccncc3)nc3c(C)cccc23)no1`, the concentration giving a half-maximal response (EC50) was 6.87 µM.
On to `CC(C)(C)c1nn(-c2ccccc2)c2[nH]c(=O)c(CNCc3ccc4c(c3)OCO4)cc12`, for which the EC50 was 8.15 µM.
With `Cc1cccc(-c2nnc(NC(=O)c3ccc(Cl)cc3)o2)c1`, the concentration giving a half-maximal response (EC50) was 2.78 µM.
Take `CCOC(=O)c1c(OCC)[nH]c2c1cc(O)c1ccccc12`: the EC50 is 17.4 µM.
`C=C(C)COc1ccc(-c2n[nH]c(C)c2Oc2ccccc2OC)c(O)c1`: the half-maximal effective concentration (EC50) was 10.9 µM.
In the case of `COc1ccc2nc(NC(=O)CSC3=NCCS3)sc2c1`, the EC50 is 4.95 µM.
As for `Oc1ccccc1-c1nnc(SCCN2CCOCC2)n1Cc1ccccc1`, the half-maximal effective concentration (EC50) was 13.6 µM.
Turning to `COc1ccc(NC(=O)c2ccccc2NC(=O)COc2ccccc2)cc1`, the EC50 is 11.2 µM.
On to `COC(=O)c1c(C)n(-c2ccc(C)cc2)c2ccc(O)cc12`, for which the half-maximal effective concentration (EC50) was 18.6 µM.
Take `COc1ccc(CNC(=O)c2c(N)n(CCCN3CCOCC3)c3nc4ccccc4nc23)cc1`: the EC50 was 10 µM.
The value for `CC(C)Cn1c(N)c(C(=O)NCc2cccs2)c2nc3ccccc3nc21` was 10.5 µM; that for `N#CC1=C(N)Oc2cc(Nc3ccccc3)ccc2C1c1ccncc1` (centres undefined) was 1.32 µM; that for `Brc1ccc(-c2csc(NNC3=NCCCCC3)n2)cc1` was > 10 µM (inactive).
`CCOC(=O)c1ccccc1Nc1cn(C(C)=O)c2ccccc12`: the concentration for a half-maximal effect (EC50) is 11.7 µM.
Regarding `O=c1cc(-c2ccccc2)[nH]n1-c1nc2ccccc2[nH]1`, the EC50 was 6.25 µM.
The value for `CCOC(=O)C1=C(N)n2c(s/c(=C/c3ccco3)c2=O)=C(C(=O)OC)C1c1ccco1` (centres undefined) was 5.98 µM; that for `CC1CCC(C(=O)c2c(O)c3ccccc3oc2=O)CC1` (centres undefined) was 7.71 µM.
As to `Cc1oc(-c2ccc(Cl)cc2)nc1CN1CCC(C(=O)N2CCN(Cc3ccccc3)CC2)CC1`, the EC50 was 8.43 µM.
Regarding `Cc1ccc(S(=O)(=O)c2c(C)nn(C(C)(C)C)c2OC(=O)c2ccco2)cc1`, the concentration for a half-maximal effect (EC50) was 12.1 µM.
`Oc1c(C(Nc2ccccn2)c2ccccn2)ccc2cccnc12` (centres undefined): the concentration giving a half-maximal response (EC50) is 17.8 µM.
Turning to `CCCCN(C)S(=O)(=O)c1ccc(C(=O)Nc2nnc(-c3cccs3)o2)cc1`, the half-maximal effective concentration (EC50) was 1.69 µM.
Turning to `O=C(Nc1ccc(Cl)cc1)N1CCCN(Cc2ccc(F)cc2)C1`, the EC50 is 12.6 µM.
Turning to `CCC1(C)Cc2c(sc3[nH]c(=S)n(Cc4ccccc4)c(=O)c23)CO1` (centres undefined), the 50% effective concentration (EC50) is 3.07 µM.
Regarding `Cc1ccc(C)c(N2CCN(CCCNC(=O)Cn3cc4c(n3)CCCCC4)CC2)c1`, the 50% effective concentration (EC50) was 10.9 µM.
Consider `CN1CCN(C(=O)c2ccc(COc3ccc(Cl)cc3Cl)cc2)CC1`, for which the concentration for a half-maximal effect (EC50) is 13.3 µM.
Take `CN1CCN(CCCN2c3ccccc3Sc3ccc(C(F)(F)F)cc32)CC1`: the EC50 is 6.57 µM.
`Nc1c(C(=O)C2CC2)sc2nc(-c3cccs3)cc(C(F)(F)F)c12`: the half-maximal effective concentration (EC50) was 8.07 µM.
In the case of `CCN(CC)CCn1c(=N)n(CCOc2ccccc2)c2ccccc21`, the concentration giving a half-maximal response (EC50) was 14.2 µM.
Take `CN1CCN(c2ccccc2NC(=O)c2cccc(OCc3ccccc3)c2)CC1`: the EC50 is 10.8 µM.
Take `N#CC(c1ccccc1)c1ccc2c(C(F)(F)F)cc(C(F)(F)F)nc2n1` (centres undefined): the EC50 was 16.7 µM.
Consider `CC(=O)SC(C[N+](=O)[O-])c1cn(C(C)=O)c2ccccc12` (centres undefined), for which the concentration giving a half-maximal response (EC50) is 6.72 µM.
As to `Cc1cccc(-c2nc(CN3CCCC(C(=O)NC4CCC(C)CC4)C3)c(C)o2)c1` (centres undefined), the EC50 was 11.6 µM.
The figure for `COc1ccc(Cc2nc(C(=O)Nc3ccc(Cl)cc3)cs2)cc1` is 19.9 µM; for `c1cc2c3c(cccc3c1)NC1(CCCCCC1)N2` it is > 10 µM (inactive); for `COC(=O)NC(=C(Cl)Cl)S(=O)(=O)c1ccccc1` it is 8.53 µM.
Take `Cc1ccc2oc3c(c(=O)c2c1)C(c1cccc(Br)c1)N(Cc1ccco1)C3=O` (centres undefined): the concentration giving a half-maximal response (EC50) is 19.9 µM.
As for `CN1CCN(c2ccccc2NC(=O)c2ccc(OCc3ccccc3)cc2)CC1`, the EC50 is 10.8 µM.
For `COc1ccc(C(=O)Nc2ccccc2C(=O)N(Cc2ccco2)C(C(N)=O)C(C)C)cc1` (centres undefined), the EC50 was 14.6 µM.
The figure for `CCOc1cc(/C=N\NC(=O)Cn2nc([N+](=O)[O-])cc2C)ccc1OCc1cccc2ccccc12` is 20.7 µM.
As to `Oc1ccc(Cl)cc1-c1cc(-c2ccco2)[nH]n1`, the EC50 was 13.7 µM.
The value for `CC(=O)C(C(C)=O)c1c(Cl)c(O)c(O)c2c(C(=O)c3ccccc3)coc12` was 5.38 µM; that for `CCOC(=O)/C=C/S(=O)(=O)c1ccc(NC(C)=O)cc1` was 15.8 µM.
For `CC1CCCCN1S(=O)(=O)c1ccc(C(=O)Nc2nnc(-c3ccccc3Cl)o2)cc1` (centres undefined), the half-maximal effective concentration (EC50) is 2.71 µM.
The figure for `Cc1cccc(NC(=O)c2cc(NC(=O)c3ccco3)ccc2N2CCCCC2)c1` is 13.3 µM; for `COc1ccccc1NC(=O)CC1C(=O)NCCN1C(=O)Nc1ccc(Cl)c(Cl)c1` (centres undefined) it is 10.8 µM; for `CCOc1cc2nc(-c3ccc(OC)c(OC)c3)nc(N3CCOCC3)c2cc1OC` it is 5.27 µM.
Regarding `O=C(Nc1nnc(-c2ccc3c(c2)CCCC3)o1)c1ccc(Cl)cc1Cl`, the EC50 was 2.25 µM.
On to `COC(=O)c1sccc1NC(=O)c1ccc2c(c1)OCO2`, for which the half-maximal effective concentration (EC50) is 20.4 µM.
The figure for `CC1(C)Nc2ccc(O)cc2-c2c1ssc2=S` is 4.58 µM.
Take `CC(C)=CCC/C(C)=C/CCC(C)NCCN1CCNCC1` (centres undefined): the EC50 was 14.6 µM.
As for `O=C(Cn1c(=O)n(CCCC(=O)NC2CCCC2)c(=O)c2ccccc21)NCCC1=CCCCC1`, the concentration giving a half-maximal response (EC50) was 18.1 µM.
On to `O=C(Nc1ccc2nn(-c3ccccc3)nc2c1)c1ccc2c(c1)OCO2`, for which the EC50 was 20.8 µM.
For `CCCn1c(Nc2nc3ccccc3n2C)nc2ccccc21`, the EC50 was 3.01 µM.
The figure for `CC1(c2ccccc2)CC(C)(C)N2C(=O)C3(C(C#N)=C(N)Oc4cc(O)ccc43)c3cccc1c32` (centres undefined) is 6.69 µM; for `CCCCN(CC)S(=O)(=O)c1ccc(C(=O)Nc2nnc(-c3ccccc3Cl)o2)cc1` it is 3.8 µM.
Consider `COc1ccc2nc(Nc3nc(CSc4nnnn4-c4ccccc4)cc(=O)[nH]3)nc(C)c2c1`, for which the EC50 is 4.49 µM.
The value for `CCOc1cc(C(=O)CSc2nnc(CNc3ccc(Cl)cc3)o2)ccc1NC(=O)CC` was 15.7 µM; that for `CCOc1ccc(-c2n[nH]c(C)c2Oc2ccc(OC)cc2)c(O)c1` was 12.4 µM; that for `CC(=O)Nc1ccc(NC2=Nc3ccccc3N3C2=Nc2c(c(C)nn2-c2ccccc2)C3c2ccccc2)cc1` (centres undefined) was 15.8 µM.
The value for `COc1ccc(C2Oc3ccccc3C3=C2C(c2cccs2)n2ncnc2N3)cc1` (centres undefined) was 16.3 µM.
Take `COC(=O)c1ccc2c(=O)n(Cc3ccco3)c(SCC(=O)Nc3ccc(C)c(Cl)c3)nc2c1`: the EC50 is 9.21 µM.
The value for `Nc1nc(-c2ccccc2)cc(-c2ccccc2O)n1` was 12.4 µM.
As for `CCc1ccc(-c2nc(CN3CCC(C(=O)N4CCN(c5ccccc5)CC4)CC3)c(C)o2)cc1`, the EC50 is 4.09 µM.
As to `Cc1ccc(/C=C/C(=O)c2ccccc2)cc1`, the EC50 was 17.1 µM.
On to `N=c1n(CCN2CCCCC2)c2ccccc2n1CC(O)c1cccc(Br)c1` (centres undefined), for which the 50% effective concentration (EC50) was 9.51 µM.
The value for `CCOC(=O)c1c(NC(=O)CSc2nc(C)cc(C)c2C#N)sc(C(C)=O)c1C` was 4.87 µM; that for `CCN(CC)c1ccc2c(c1)oc(=O)c1c(Cl)cc(=O)oc12` was 2.05 µM.

Values taken from PubChem BioAssay AID822 (SRMLSC, 2007).
